# Results: ChEMBL document CHEMBL2407075, “Sulphonamido-quinoxalines: search for anticancer agent” (Eur J Med Chem, 2013)
# Columns and labels:
# Assay type in all cases: functional
# U-251 = test: Growth inhibition of human U251 cells at 10 uM after 48 hrs by sulforhodamine B assay; details: U-251, 48 h, read-out: GI
# Outline: (§1)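 Single-dose screen at 10 µM across the NCI 60 panel. Cells in RPMI 1640 with 5% FBS and 2 mM L-glutamine, plated at 5000–40,000/well and preincubated 24 h at 37 °C, 5% CO2. Drug in DMSO, 48 h exposure. Fixed with TCA, stained with SRB, A515 read. Percent growth is taken relative to untreated control, and inhibition is 100 minus growth.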
# DU-145 = test: Growth inhibition of human DU145 cells at 10 uM after 48 hrs by sulforhodamine B assay; details: DU-145, 48 h, read-out: GI
# Outline: (§2)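 Single-dose NCI-60 prescreen at 10 µM for 48 h at 37 °C and 5% CO2, using cells grown in RPMI 1640 with 5% FBS and 2 mM glutamine. Protein was measured by SRB after TCA fixation: 10% final for adherent lines, 16% for suspension lines. Absorbance was read at 515 nm. Percent growth inhibition was obtained by subtracting percent growth from 100.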
# BT-549 = test: Growth inhibition of human BT549 cells at 10 uM after 48 hrs by sulforhodamine B assay; details: BT-549, 48 h, read-out: GI; outline: as §2
# SF-295 = test: Growth inhibition of human SF295 cells at 10 uM after 48 hrs by sulforhodamine B assay; details: SF-295, 48 h, read-out: GI; outline: as §1
# A549 = test: Growth inhibition of human A549/ATCC cells at 10 uM after 48 hrs by sulforhodamine B assay; details: A549, 48 h, read-out: GI; outline: as §2
# OVCAR-4 = test: Growth inhibition of human OVCAR4 cells at 10 uM after 48 hrs by sulforhodamine B assay; details: OVCAR-4, 48 h, read-out: GI; outline: as §1
# UO-31 = test: Growth inhibition of human UO31 cells at 10 uM after 48 hrs by sulforhodamine B assay; details: UO-31, 48 h, read-out: GI; outline: as §1
# KM12 = test: Growth inhibition of human KM12 cells at 10 uM after 48 hrs by sulforhodamine B assay; details: KM12, 48 h, read-out: GI; outline: as §1
# [1] = Growth inhibition of human NCI-ADR-RES cells at 10 uM after 48 hrs by sulforhodamine B assay; details: read-out: GI; outline: as §1
# UACC-257 = test: Growth inhibition of human UACC257 cells at 10 uM after 48 hrs by sulforhodamine B assay; details: UACC-257, 48 h, read-out: GI; outline: as §1
# HOP-62 = test: Growth inhibition of human HOP62 cells at 10 uM after 48 hrs by sulforhodamine B assay; details: HOP-62, 48 h, read-out: GI
# Outline: (§3)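 NCI-60 one-dose primary screen at a single 10 µM concentration. Cells in RPMI 1640 with 5% FBS, preincubated 24 h at 37 °C, 5% CO2. Drug exposure 48 h, then TCA fixation, SRB staining and absorbance at 515 nm. Percent growth calculated against time-zero and untreated control wells, then converted to percent growth inhibition.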
# COLO 205 = test: Growth inhibition of human COLO205 cells at 10 uM after 48 hrs by sulforhodamine B assay; details: COLO 205, 48 h, read-out: GI; outline: as §2
# HCT-116 = test: Growth inhibition of human HCT116 cells at 10 uM after 48 hrs by sulforhodamine B assay; details: HCT-116, 48 h, read-out: GI; outline: as §3
# NCI-H522 = test: Growth inhibition of human NCI-H522 cells at 10 uM after 48 hrs by sulforhodamine B assay; details: NCI-H522, 48 h, read-out: GI; outline: as §1
# 786-0 = test: Growth inhibition of human 786-0 cells at 10 uM after 48 hrs by sulforhodamine B assay; details: 786-0, 48 h, read-out: GI; outline: as §2
# [2] = Growth inhibition of human Hs 578T cells at 10 uM after 48 hrs by sulforhodamine B assay; details: read-out: GI; outline: as §3
# NCI-H23 = test: Growth inhibition of human NCI-H23 cells at 10 uM after 48 hrs by sulforhodamine B assay; details: NCI-H23, 48 h, read-out: GI; outline: as §1
# MDA-MB-468 = test: Growth inhibition of human MDA-MB-468 cells at 10 uM after 48 hrs by sulforhodamine B assay; details: MDA-MB-468, 48 h, read-out: GI; outline: as §1
# [3] = Growth inhibition of human HCC2998 cells at 10 uM after 48 hrs by sulforhodamine B assay; details: HCC 2998, 48 h, read-out: GI; outline: as §3
# SNB-19 = test: Growth inhibition of human SNB19 cells at 10 uM after 48 hrs by sulforhodamine B assay; details: SNB-19, 48 h, read-out: GI; outline: as §1
# RXF 393 = test: Growth inhibition of human RXF393 cells at 10 uM after 48 hrs by sulforhodamine B assay; details: RXF 393, 48 h, read-out: GI; outline: as §1
# NCI-H460 = test: Growth inhibition of human NCI-H460 cells at 10 uM after 48 hrs by sulforhodamine B assay; details: NCI-H460, 48 h, read-out: GI; outline: as §1
# Malme-3M = test: Growth inhibition of human MALME-3M cells at 10 uM after 48 hrs by sulforhodamine B assay; details: read-out: GI; outline: as §1
# SW-620 = test: Growth inhibition of human SW620 cells at 10 uM after 48 hrs by sulforhodamine B assay; details: SW-620, 48 h, read-out: GI; outline: as §1
# HT-29 = test: Growth inhibition of human HT-29 cells at 10 uM after 48 hrs by sulforhodamine B assay; details: HT-29, 48 h, read-out: GI; outline: as §3
# HL-60(TB) = test: Growth inhibition of human HL-60(TB) cells at 10 uM after 48 hrs by sulforhodamine B assay; details: HL-60, 48 h, read-out: GI
# Outline: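 Single-dose NCI-60 primary screen at 10 µM, 48 h exposure, SRB read-out. Growth percentage of treated versus untreated cells was recorded and given as percent inhibition by subtraction.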
# SR = test: Growth inhibition of human SR cells at 10 uM after 48 hrs by sulforhodamine B assay; details: read-out: GI; outline: as §1
# SK-MEL-5 = test: Growth inhibition of human SK-MEL-5 cells at 10 uM after 48 hrs by sulforhodamine B assay; details: SK-MEL-5, 48 h, read-out: GI; outline: as §1
# IGROV-1 = test: Growth inhibition of human IGROV1 cells at 10 uM after 48 hrs by sulforhodamine B assay; details: IGROV-1, 48 h, read-out: GI; outline: as §1
# SK-MEL-2 = test: Growth inhibition of human SK-MEL-2 cells at 10 uM after 48 hrs by sulforhodamine B assay; details: SK-MEL-2, 48 h, read-out: GI; outline: as §1
# T47D = test: Growth inhibition of human T47D cells at 10 uM after 48 hrs by sulforhodamine B assay; details: read-out: GI; outline: as §1
# HCT-15 = test: Growth inhibition of human HCT15 cells at 10 uM after 48 hrs by sulforhodamine B assay; details: HCT-15, 48 h, read-out: GI; outline: as §3
# LOX IMVI = test: Growth inhibition of human LOXIMVI cells at 10 uM after 48 hrs by sulforhodamine B assay; details: read-out: GI; outline: as §1
Compound,inhibition of growth at 10 µM (U-251),inhibition of growth at 10 µM (DU-145),inhibition of growth at 10 µM (BT-549),inhibition of growth at 10 µM (SF-295),inhibition of growth at 10 µM (A549),inhibition of growth at 10 µM (OVCAR-4),inhibition of growth at 10 µM (UO-31),inhibition of growth at 10 µM (KM12),inhibition of growth at 10 µM [1],inhibition of growth at 10 µM (UACC-257),inhibition of growth at 10 µM (HOP-62),inhibition of growth at 10 µM (COLO 205),inhibition of growth at 10 µM (HCT-116),inhibition of growth at 10 µM (NCI-H522),inhibition of growth at 10 µM (786-0),inhibition of growth at 10 µM [2],inhibition of growth at 10 µM (NCI-H23),inhibition of growth at 10 µM (MDA-MB-468),inhibition of growth at 10 µM [3],inhibition of growth at 10 µM (SNB-19),also measured
O=S(=O)(Nc1ccccn1)c1ccc2nc(-c3ccccc3)c(-c3ccccc3)nc2c1,56.5%,37.4%,80.2%,76.8%,54.7%,40.1%,45.2%,61.5%,73.2%,42.5%,22.8%,54.2%,72.1%,65.6%,99.2%,76.3%,46.5%,-4.67%,60.6%,43.6%,inhibition of growth at 10 µM (RXF 393): -40.4%; inhibition of growth at 10 µM (NCI-H460): 63.4%; inhibition of growth at 10 µM (Malme-3M): 32.9%; inhibition of growth at 10 µM (SW-620): 47.9%; inhibition of growth at 10 µM (HT-29): 81.7%; inhibition of growth at 10 µM (HL-60(TB)): 80.7%; inhibition of growth at 10 µM (SR): -3.25%; inhibition of growth at 10 µM (SK-MEL-5): -6.25%; inhibition of growth at 10 µM (IGROV-1): 31.8%; inhibition of growth at 10 µM (SK-MEL-2): 39.3%; inhibition of growth at 10 µM (T47D): 81.1%; inhibition of growth at 10 µM (HCT-15): 62.4%; inhibition of growth at 10 µM (LOX IMVI): 63.3%
NC(=S)NNS(=O)(=O)c1ccc2nc(-c3ccccc3)c(-c3ccccc3)nc2c1,26.8%,2.73%,1.83%,8.92%,34.7%,16.5%,13.7%,15.9%,11.9%,8.83%,38.7%,4.83%,17.8%,13.7%,2.34%,6.63%,11.6%,30.8%,8.92%,14.8%,inhibition of growth at 10 µM (RXF 393): 29.2%; inhibition of growth at 10 µM (NCI-H460): 15.6%; inhibition of growth at 10 µM (Malme-3M): 2.94%; inhibition of growth at 10 µM (SW-620): 3.72%; inhibition of growth at 10 µM (HT-29): 30.8%; inhibition of growth at 10 µM (HL-60(TB)): 40.6%; inhibition of growth at 10 µM (SR): 50%; inhibition of growth at 10 µM (SK-MEL-5): 39.1%; inhibition of growth at 10 µM (IGROV-1): 8.83%; inhibition of growth at 10 µM (SK-MEL-2): 7.94%; inhibition of growth at 10 µM (T47D): 42.6%; inhibition of growth at 10 µM (HCT-15): 29.9%; inhibition of growth at 10 µM (LOX IMVI): 11.2%
CC(=S)NS(=O)(=O)c1ccc2nc(-c3ccccc3)c(-c3ccccc3)nc2c1,10.3%,2.63%,2.74%,5.83%,7.74%,13.4%,10.6%,16.8%,8.63%,2.23%,2.84%,4.64%,14.5%,3.73%,2.83%,20.8%,11.7%,23.7%,6.23%,2.12%,inhibition of growth at 10 µM (RXF 393): 14.5%; inhibition of growth at 10 µM (NCI-H460): 8.63%; inhibition of growth at 10 µM (Malme-3M): 2.85%; inhibition of growth at 10 µM (SW-620): 3.84%; inhibition of growth at 10 µM (HT-29): 21.5%; inhibition of growth at 10 µM (HL-60(TB)): 35.3%; inhibition of growth at 10 µM (SR): 41%; inhibition of growth at 10 µM (SK-MEL-5): 28.9%; inhibition of growth at 10 µM (IGROV-1): 14.8%; inhibition of growth at 10 µM (SK-MEL-2): 8.53%; inhibition of growth at 10 µM (T47D): 40.6%; inhibition of growth at 10 µM (HCT-15): 26.2%; inhibition of growth at 10 µM (LOX IMVI): 12.2%
